Here are results for six molecules from ChEMBL document CHEMBL3352173, “Optimization of pyrrolamide topoisomerase II inhibitors toward identification of an antibacterial clinical candidate (AZD5099)” (J Med Chem, 2014).

Molecules are shown by their SMILES. Values after ≈ are worked out from the molar mass of the structure shown.

The test system of data set [1] is Staphylococcus aureus. Nature of the data set: Antimicrobial activity against methicillin-sensitive Staphylococcus aureus by broth microdilution/CLSI method. In kind it is functional. To be noted: Staphylococcus aureus; read-out: MIC. (Dilution methods test growth across graded concentrations, often in twofold steps.)
The next data set concerns Moraxella catarrhalis. Nature of the data set: Antimicrobial activity against Moraxella catarrhalis by broth microdilution/CLSI method. In kind it is functional. Conditions: Moraxella catarrhalis; read-out: MIC.
The nature of data set [2]: Percentage unbound in human plasma. In kind it is ADME, cell-free.
Data set [3] concerns Escherichia coli. Nature of the data set: Antimicrobial activity against Escherichia coli tolC- by broth microdilution/CLSI method. The format is functional. To be noted: Escherichia coli; read-out: MIC.
A further data set concerns Haemophilus influenzae. Nature of the data set: Antimicrobial activity against Haemophilus influenzae by broth microdilution/CLSI method. The format is functional. To be noted: Haemophilus influenzae; read-out: MIC.
Data set [4] concerns Staphylococcus aureus. As to the kind of experiment: Antimicrobial activity against methicillin, quinolone-resistant Staphylococcus aureus by broth microdilution/CLSI method. The format is functional. Conditions: Staphylococcus aureus; read-out: MIC.
Data set [5] can be described thus: Octanol-phosphate buffer distribution coefficient, log D of the compound at pH 7.4 by shake flask method. The format is physicochemical.
For a further data set, the system named is Streptococcus pneumoniae. As to the kind of experiment: Antibacterial activity against Streptococcus pneumoniae by broth microdilution/CLSI method. In kind it is functional. To be noted: Streptococcus pneumoniae; read-out: MIC.
Data set [6] in a line: Ratio of MIC for methicillin, quinolone-resistant Staphylococcus aureus to fraction unbound in human plasma. In kind it is ADME.
For a further data set, the target named is DNA gyrase subunit B (Staphylococcus aureus, UniProt P0A0K8). As to the kind of experiment: Inhibition of ATPase activity of Staphylococcus aureus GyrB. In a few lines: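 IC50 was determined against S. aureus GyrB in the routine screening assay. The enzyme concentration limits resolution below 10 nM.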
Data set [7] has as its system Escherichia coli. Nature of the data set: Antimicrobial activity against wild-type Escherichia coli Eco523 by broth microdilution/CLSI method. To be noted: Escherichia coli, Eco523; read-out: MIC. In kind it is functional.
The nature of data set [8]: Solubility of the compound. The format is physicochemical.
The next data set concerns Streptococcus pyogenes. Nature of the data set: Antimicrobial activity against Streptococcus pyogenes by broth microdilution/CLSI method. The format is functional.

Chain of DNA gyrase subunit B (P0A0K8 whole entry): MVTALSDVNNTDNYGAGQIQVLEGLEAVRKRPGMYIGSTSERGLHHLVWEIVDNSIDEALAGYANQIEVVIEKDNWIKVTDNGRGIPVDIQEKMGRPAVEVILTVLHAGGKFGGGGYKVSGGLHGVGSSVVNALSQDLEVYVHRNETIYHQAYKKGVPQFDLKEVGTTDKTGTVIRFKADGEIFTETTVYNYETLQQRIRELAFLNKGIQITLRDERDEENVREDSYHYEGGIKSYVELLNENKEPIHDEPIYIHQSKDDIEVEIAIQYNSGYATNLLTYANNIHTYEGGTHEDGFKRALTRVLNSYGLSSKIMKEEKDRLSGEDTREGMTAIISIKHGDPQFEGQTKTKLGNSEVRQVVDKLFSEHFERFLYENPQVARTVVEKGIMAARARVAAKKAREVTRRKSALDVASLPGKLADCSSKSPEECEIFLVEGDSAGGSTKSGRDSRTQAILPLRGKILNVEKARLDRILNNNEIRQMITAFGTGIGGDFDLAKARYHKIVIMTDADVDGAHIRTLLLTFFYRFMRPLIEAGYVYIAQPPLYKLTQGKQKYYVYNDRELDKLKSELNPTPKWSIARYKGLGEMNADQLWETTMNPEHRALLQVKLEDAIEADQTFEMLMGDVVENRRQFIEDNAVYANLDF

For orientation: fraction unbound means free concentration divided by total concentration. A lower fraction unbound goes with little free substance. Broadly, the logD is the decadic logarithm of the distribution of all forms, ionised or not, between an organic phase and buffer at a given pH. A higher logD goes with higher lipophilicity. In general, IC50 refers to the concentration needed to halve the response being measured. Read a high IC50 as lower potency. Broadly, the solubility is the dissolved amount per volume that the medium holds. Low readings indicate little dissolved substance, high ones much dissolved substance. In the case of `CO[C@H]1CN(c2nc(C(N)=O)c(C(=O)O)s2)CC[C@H]1NC(=O)c1[nH]c(C)c(Cl)c1Cl`, the MIC with Staphylococcus aureus [1] came out at 0.5 µg/mL (≈ 1.05 µM); in the data set on Moraxella catarrhalis, 0.02 µg/mL (≈ 0.042 µM); in the data set with Escherichia coli [3], 0.32 µg/mL (≈ 0.672 µM); with Haemophilus influenzae it was 0.16 µg/mL (≈ 0.336 µM); in the data set on Staphylococcus aureus [4], 0.5 µg/mL (≈ 1.05 µM); in the data set with Streptococcus pneumoniae it was 0.039 µg/mL (≈ 0.0819 µM). In addition, the MIC in the data set with Escherichia coli [7] is above 8 µg/mL; with Streptococcus pyogenes it was 0.039 µg/mL (≈ 0.0819 µM). The fraction unbound in [2] stood at 0.043. The molecule also yielded a logD in data set [5] of 0.85. Also, the Ratio in data set [6] worked out at 12. The molecule further registered an IC50 against DNA gyrase subunit B below 10 nM. The solubility in data set [8] was determined as 280 µM (≈ 133 µg/mL).
`CO[C@H]1CN(c2nc(-c3ncc[nH]3)c(C(=O)O)s2)CC[C@H]1NC(=O)c1[nH]c(C)c(Cl)c1Cl`: the MIC is 0.63 µg/mL (≈ 1.26 µM) in the data set with Staphylococcus aureus [1]; below 0.06 µg/mL in the data set on Moraxella catarrhalis; below 0.06 µg/mL in the data set on Escherichia coli [3]; 1 µg/mL (≈ 2 µM) in the data set on Haemophilus influenzae; 1 µg/mL (≈ 2 µM) with Staphylococcus aureus [4]; below 0.06 µg/mL in the data set on Streptococcus pneumoniae. The figures for the MIC in the data set on Escherichia coli [7] and with Streptococcus pyogenes were above 64 µg/mL and 0.08 µg/mL (≈ 0.16 µM), respectively. For the same molecule, the fraction unbound in data set [2] was below 0.01. The logD in data set [5] was above 2.5. The Ratio in data set [6] amounted to 100. The molecule also had an IC50 at DNA gyrase subunit B below 10 nM. In data set [8], this molecule showed a solubility below 1 µM.
With `CO[C@H]1CN(c2nc(C(=O)NN3CCOCC3)c(C(=O)O)s2)CC[C@H]1NC(=O)c1[nH]c(C)c(Cl)c1Cl`, the MIC in the data set on Staphylococcus aureus [1] came out at 2 µg/mL (≈ 3.56 µM); in the data set with Moraxella catarrhalis, 0.35 µg/mL (≈ 0.623 µM); with Escherichia coli [3] it was 1 µg/mL (≈ 1.78 µM); in the data set on Haemophilus influenzae it was 1.4 µg/mL (≈ 2.49 µM); with Staphylococcus aureus [4], 4 µg/mL (≈ 7.12 µM); in the data set on Streptococcus pneumoniae, 0.25 µg/mL (≈ 0.445 µM). The MIC in the data set on Escherichia coli [7] was above 64 µg/mL; against Streptococcus pyogenes, 0.25 µg/mL (≈ 0.445 µM). The molecule also showed a fraction unbound in [2] of 0.071. In data set [5], this molecule returned a logD of -0.15. In data set [6], the Ratio was 56. In addition, at DNA gyrase subunit B, the IC50 is below 10 nM. Also, in data set [8], the solubility was above 1000 µM.
`CO[C@H]1CN(c2nc(C(=O)NCCN3CCCC3=O)c(C(=O)O)s2)CC[C@H]1NC(=O)c1[nH]c(C)c(Cl)c1Cl`: the MIC is 0.35 µg/mL (≈ 0.596 µM) in the data set with Staphylococcus aureus [1]; below 0.063 µg/mL with Moraxella catarrhalis; 0.71 µg/mL (≈ 1.21 µM) in the data set on Escherichia coli [3]; 0.5 µg/mL (≈ 0.851 µM) in the data set on Haemophilus influenzae; 1.4 µg/mL (≈ 2.38 µM) in the data set with Staphylococcus aureus [4]; below 0.06 µg/mL in the data set on Streptococcus pneumoniae. Also, the MIC with Escherichia coli [7] was 64 µg/mL (≈ 109 µM); in the data set with Streptococcus pyogenes, below 0.06 µg/mL. In addition, in data set [2], the fraction unbound stood at 0.076. The Ratio in [6] is 18. The IC50 at DNA gyrase subunit B is below 10 nM. Also, the concentration in solution in data set [8] (solubility) came to 870 µM (≈ 511 µg/mL).
For the molecule `CO[C@H]1CN(c2nc(C(=O)O)c(C)s2)CC[C@H]1NC(=O)c1[nH]c(C)c(Cl)c1Cl`, the MIC in the data set on Staphylococcus aureus [1] is 0.13 µg/mL (≈ 0.291 µM); in the data set with Moraxella catarrhalis, 0.063 µg/mL (≈ 0.141 µM); with Escherichia coli [3] it was 0.25 µg/mL (≈ 0.559 µM); with Haemophilus influenzae it was 0.25 µg/mL (≈ 0.559 µM); in the data set on Staphylococcus aureus [4], 0.13 µg/mL (≈ 0.291 µM); in the data set with Streptococcus pneumoniae, 0.031 µg/mL (≈ 0.0693 µM). Besides, the MIC is above 8 µg/mL in the data set with Escherichia coli [7] and 0.063 µg/mL (≈ 0.141 µM) in the data set on Streptococcus pyogenes. Also, in data set [2], the fraction unbound is 0.007. In data set [5], this molecule showed a logD of 1.2. The Ratio in data set [6] is given as 19. For the same molecule, the IC50 against DNA gyrase subunit B was below 10 nM. Moreover, in data set [8], the solubility was above 1000 µM.
On to `CO[C@H]1CN(c2nc(-c3cncc(NCCN4CCN(C)CC4)n3)c(C(=O)O)s2)CC[C@H]1NC(=O)c1[nH]c(C)c(Cl)c1Cl`, for which the MIC in the data set on Staphylococcus aureus [1] is 0.25 µg/mL (≈ 0.383 µM); in the data set on Escherichia coli [3] it was 0.51 µg/mL (≈ 0.781 µM); with Haemophilus influenzae it was 1 µg/mL (≈ 1.53 µM); with Staphylococcus aureus [4], 0.58 µg/mL (≈ 0.889 µM); in the data set with Streptococcus pneumoniae, 0.011 µg/mL (≈ 0.0169 µM); in the data set on Escherichia coli [7], 46 µg/mL (≈ 70.5 µM). Moreover, in the data set with Streptococcus pyogenes, the MIC was found to be 0.031 µg/mL (≈ 0.0475 µM). Also, the fraction unbound in data set [2] was found to be 0.027. This molecule also yielded a logD in data set [5] of 2. For the same molecule, in data set [6], the Ratio is 21. On DNA gyrase subunit B, this molecule displayed an IC50 of 1.2 nM. In addition, in data set [8], the concentration in solution (solubility) came to 36 µM (≈ 23.5 µg/mL).
